The text below walks through data of ChEMBL document CHEMBL4014282 (Eur J Med Chem, 2017).

Each structure is given as a SMILES string. Converted amounts (≈) assume the structure as drawn.

For series [1], the system named is MDA-MB-231. As to the kind of experiment: Antiproliferative activity against human MDA-MB-231 cells after 72 hrs by CellTiter-Glo luminescent assay. It counts as functional, cell-based. Particulars: MDA-MB-231, 72 h. Put shortly: (§1)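 Cells seeded at 2 x 10⁴/well, rested 24 h, then exposed to increasing concentrations or DMSO vehicle for 72 h. MDA-MB-231 grown in RPMI 1640 with 10% FCS; U2OS grown in DMEM + GlutaMAX with 10% FCS; both at 37°C, 5% CO₂. Viable cells read by ATP luminescence, triplicate wells. IC₅₀ from fitted dose-response curves, mean ± SD of at least 3 independent experiments.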
On the technique in general: Cellular ATP, detected with luciferase, serves as a proxy for viable cell number.

Series [2] deals with U2OS. As to the kind of experiment: Antiproliferative activity against human U2OS cells after 72 hrs by CellTiter-Glo luminescent assay. It is filed as functional, cell-based. Put shortly:
as §1

The nature of series [3]: Stability in rat plasma assessed as compound remaining at 1 uM after 120 mins by LC-MS/MS method. It is filed as ADME, cell-free. Conditions: read-out: Stability. The gist of the method:
(§2)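 Rat or mouse plasma, pH adjusted to 7.4 if needed, spiked with compound at 1 µM (2.5% final DMSO) at 37 °C. Stopped at 0, 15, 30, 60 and 120 min with methanol containing internal standard. Parent measured by LC-MS/MS peak-area ratio and expressed as percent remaining relative to 0 min.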

Series [4] can be described thus: Stability in mouse plasma assessed as compound remaining at 1 uM after 120 mins by LC-MS/MS method. It is filed as ADME, cell-free. Conditions: read-out: Stability. The gist of the method: as §2
The nature of series [5]: Stability in simulated gastric fluid at pH 1.2 assessed as compound remaining at 1 uM after 120 mins by LC-MS/MS method. Put shortly:
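Simulated gastric fluid (HCl, NaCl, pepsin; pH 1.2), compound at 1 μM with 2.5% final DMSO, 37 °C. Quenched at 0, 15, 30, 60 and 120 min with methanol containing internal standard. Parent quantified by LC-MS/MS peak-area ratio and expressed as percent remaining versus 0 min.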

A short description of series [6]: Fraction unbound in rat plasma at 5 uM by LC-MS/MS method. It counts as ADME, cell-free. Put shortly: (§3)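 Equilibrium dialysis across a semi-permeable membrane, buffer (pH 7.4) on one side and 100% species-specific plasma on the other. Test compound at 5 μM with 0.5% final DMSO, 37 °C. Both sides sampled at equilibrium and quantified by LC-MS/MS against matrix-matched standard curves. %fu from duplicate incubations, with a control compound in each run.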

A short description of series [7]: Fraction unbound in mouse plasma at 5 uM by LC-MS/MS method. It is filed as ADME, cell-free. Put shortly: as §3
A short description of series [8]: Thermodynamic solubility of the compound in phosphate buffered saline at pH 7.4 at 1 mg sonicated for 10 mins measured after 12 hrs by HPLC method. It counts as physicochemical. Conditions: read-out: Therm_solubility. The gist of the method: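 Centrifuged until clear, and supernatant analysed by HPLC at 254 nm. Concentration derived from a linear (Y = aX) calibration of MeCN dilutions at 10–100 µg/mL. Measured at 22 °C.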

Series [9] is described as follows: Stability of the compound in PEG400 using liquid sample at 5 mg/ml at 5 degC after 30 days by UV-HPLC method. It is filed as physicochemical. Particulars: 720 h.
Series [10] can be described thus: Stability of the compound in PEG400 using liquid sample at 5 mg/ml at 25 degC after 30 days by UV-HPLC method. It counts as physicochemical. Conditions: 720 h.
Series [11] can be described thus: Stability of the compound in polysorbate80/poloxamer188 formulation using liquid sample at 1 mg/ml at 5 degC after 30 days by UV-HPLC method. It counts as physicochemical. Particulars: 720 h. The gist of the method:
(§4)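 Intravenous-type dosage solution: API at 1 mg/mL in water for injection containing polysorbate 80 and poloxamer 188 (5 mg/mL each). API dissolved in the surfactants at 70–80 °C, hot water added slowly, then cooled to ambient. Stored at 5 or 25 °C; stability followed by HPLC over 30 days.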

A short description of series [12]: Stability of the compound in polysorbate80/poloxamer188 formulation using liquid sample at 1 mg/ml at 25 degC after 30 days by UV-HPLC method. It counts as physicochemical. Conditions: 720 h. The gist of the method: as §4
Series [13] can be described thus: Stability of the compound in PEG8000 formulation using solid sample at 5 mg/ml at 5 degC after 30 days by UV-HPLC method. It counts as physicochemical. Particulars: 720 h. Put shortly: (§5)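 Solid tablets cast from hot melt: API dissolved in melted PEG8000 at 90–100 °C with stirring, or first dissolved in PEG400 and then mixed into melted PEG8000, giving a formulation containing 10% PEG400. Stored at 5 or 25 °C, degradation assessed by HPLC over 30 days, with one reading at 33 days.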

A short description of series [14]: Stability of the compound in PEG8000 formulation using solid sample at 5 mg/ml at 25 degC after 33 days by UV-HPLC method. It is filed as physicochemical. Particulars: 792 h. The gist of the method:
as §5

A short description of series [15]: Intrinsic clearance in Sprague-Dawley rat liver microsomes assessed per mg protein at 3 uM preincubated for 45 mins followed by NADPH addition by LC-MS/MS method.
Series [16] is described as follows: Aqueous solubility of the compound. It counts as physicochemical. Particulars: buffer.
Series [17] deals with U2OS. In words: Cell cycle arrest in human U2OS cells assessed as accumulation at G2/M phase after 24 hrs by propidium iodide staining based flow cytometric method. It is filed as functional. Put shortly:
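Exponentially growing U2OS cells treated 24 h with compound or DMSO vehicle. Cells collected, PBS-washed and fixed in ice-cold 70% methanol. About 1 million cells stained 30 min at 37 °C with propidium iodide (1%) plus RNase A (2.5%) in PBS, then analysed by flow cytometry. Phase percentages given as mean ± SD of two independent experiments.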
In general terms: A flow cytometer gives signals particle by particle.

A short description of series [18]: Stability of the compound in PEG400 using liquid sample at 10 mg/ml at 5 degC after 30 days by UV-HPLC method. It counts as physicochemical. Conditions: 720 h. Put shortly: (§6)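 API dissolved in PEG400 at 70–80 °C with vortexing to a clear solution at 10 mg/mL. Stored at 5 or 25 °C and checked for degradation by HPLC over 30 days.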
Series [19] in a line: Stability of the compound in PEG400 using liquid sample at 10 mg/ml at 25 degC after 30 days by UV-HPLC method. It is filed as physicochemical. Particulars: 720 h. Put shortly:
as §6

A short description of series [20]: Stability of the compound in PEG8000/10% PEG400 formulation using solid sample at 5 mg/ml at 5 degC after 30 days by UV-HPLC method. It is filed as physicochemical. Conditions: 720 h. Put shortly: as §5
Series [21] can be described thus: Stability of the compound in PEG8000/10% PEG400 formulation using solid sample assessed as compound degradation at 5 mg/ml at 25 degC after 33 days by UV-HPLC method. It is filed as physicochemical. Conditions: read-out: Drug degradation. The gist of the method: as §5
Series [22] can be described thus: Intrinsic clearance in CD1 mouse liver microsomes assessed per mg protein at 3 uM preincubated for 45 mins followed by NADPH addition by LC-MS/MS method. For orientation: Microsomes from liver hold many membrane-bound enzymes, among them those of drug oxidation.

As for `COc1cc(OC)c2c(c1Cl)O[C@]1(C2=O)C(OCc2ccccc2)=C/C(=N/O)C[C@H]1C`, the results for the IC50 in [1] and in [2] were 1400 nM and 1200 nM, respectively. Moreover, the remaining at 2 h, 1 µM in [3] worked out at 102%; in series [4], 87%. The Stability in series [5] is 81%; in series [9], “Stable”; in series [10], “Stable”; in series [11] it was “Stable”; in series [12], “Stable”; in series [13], “Stable”. Besides, the Stability result in series [14] is “Stable”. In addition, the fraction unbound at 5 µM was 0.014 in series [6] and 0.043 in series [7]. Besides, the solubility thermodynamic at 12 h in [8] was determined as 3 µg/mL (≈ 6.76 µM). Besides, the CLH in [15] was determined as 59.1 mL/min.

For the compound `COc1cc(OC)c2c(c1Cl)O[C@]1(C2=O)C(O[C@H](C)c2ccccc2)=CC(=O)C[C@H]1C`, the IC50 came out at 17100 nM in series [1] and 13700 nM in [2]. In series [16], the solubility entry was “Insoluble”.

As to `COC1=CC(=O)C[C@@H](C)[C@]12Oc1c(Cl)c(OC)cc(OC)c1C2=O` [GRISEOFULVIN], the remaining at 2 h, 1 µM in series [3] and in series [4] was 107% in each case. For the same compound, the Stability in [5] is 73%. In addition, the unbound share (fraction unbound) at 5 µM worked out at 0.216 in [6] and 0.427 in series [7]. The Activity entry in series [17] was “Dose-dependent effect”.

`COc1cc(OC)c2c(c1Cl)O[C@]1(C2=O)C(OCc2ccccc2)=CC(=O)C[C@H]1C`: the IC50 is 1700 nM in series [1] and 1300 nM in series [2]. Moreover, the remaining at 2 h, 1 µM turned out to be 101% in [3] and 91% in series [4]. Further, the Stability in series [5] is 62%; in [18], “Stable”; in [19], “Stable”; in series [20] it was “Stable”; in series [12], “Unstable”. Further, the unbound share (fraction unbound) at 5 µM in series [6] is 0.027; in series [7], 0.112. In series [8], the solubility thermodynamic at 12 h worked out at 0.3 µg/mL (≈ 0.7 µM). Further, the degraded at 792 h, 5 mg/ml in series [21] amounted to 4%. In [15], this compound came in with a CLH of 45 mL/min.

As for `COc1cc(OC)c2c(c1Cl)O[C@]1(C2=O)C(NCc2ccc(C)cc2)=CC(=O)C[C@H]1C`, the results for the IC50 in series [1] and in series [2] were 8200 nM and 6900 nM, respectively. Also, the remaining at 2 h, 1 µM turned out to be 111% in [3] and 107% in series [4]. Also, in series [5], the Stability is 54%. Besides, the fraction unbound at 5 µM in series [6] is 0.055; in [7], 0.11.

`COc1cc(OC)c2c(c1Cl)O[C@]1(C2=O)C(NCc2ccc(F)cc2)=CC(=O)C[C@H]1C`: the half-inhibitory concentration (IC50) in [1] worked out at 5200 nM; in series [2] it was 2600 nM. Also, the remaining at 2 h, 1 µM turned out to be 92% in [3] and 108% in series [4]. For the same compound, in series [5], the Stability is 54%. Further, the fraction unbound at 5 µM is 0.094 in [6] and 0.132 in series [7].

For `COc1cc(OC)c2c(c1Cl)O[C@]1(C2=O)C(NCc2ccccc2)=CC(=O)C[C@H]1C`, the IC50 in series [1] worked out at 3200 nM; in [2], 2100 nM. In addition, the values for the remaining at 2 h, 1 µM in [3] and in series [4] were 116% and 117%, respectively. Also, the Stability is 52% in series [5]; “Stable” in [9]; “Stable” in [10]; “Stable” in [11]; “Unstable” in [12]; “Stable” in series [13]. Besides, in [14], the Stability entry is reported as “Stable”. Moreover, the fraction unbound at 5 µM in series [6] is 0.111; in series [7] it was 0.141. Further, the solubility thermodynamic at 12 h in [8] came to 62 µg/mL (≈ 145 µM). The Activity result in series [17] was “Dose-dependent effect”. In addition, in series [15], the CLH is 28 mL/min.

Regarding `COc1cc(OC)c2c(c1Cl)O[C@]1(C2=O)C(OCc2ccc(F)cc2)=CC(=O)C[C@H]1C`, the CLH in series [22] was 17.4 mL/min; in [15] it was 30.7 mL/min.

Regarding `COc1cc(OC)c2c(c1Cl)O[C@]1(C2=O)C(N(C)Cc2ccccc2)=CC(=O)C[C@H]1C`, the IC50 was found to be 3500 nM in series [1] and 1900 nM in series [2]. The remaining at 2 h, 1 µM in series [3] was 106%; in [4], 104%. Besides, the Stability in series [5] was 15%. Also, the results for the fraction unbound at 5 µM in [6] and in series [7] were 0.06 and 0.087, respectively.

For the compound `COc1cc(OC)c2c(c1Cl)O[C@]1(C2=O)C(OCc2ccc(C)cc2)=CC(=O)C[C@H]1C`, the IC50 in [1] came out at 1700 nM; in [2] it was 1300 nM. Besides, the remaining at 2 h, 1 µM in series [3] was determined as 89%; in [4], 102%. In series [5], the Stability was 68%. The fraction unbound at 5 µM in series [6] and in [7] was 0.018 each time. Moreover, the CLH in [15] worked out at 60.2 mL/min.

Turning to `COc1cc(OC)c2c(c1Cl)O[C@]1(C2=O)C(O[C@@H](C)c2ccccc2)=CC(=O)C[C@H]1C`, the IC50 in [1] was determined as 7100 nM; in [2], 1600 nM. The solubility entry in series [16] is recorded as “Insoluble”.

For orientation: IC50 means the concentration needed to halve the response being measured. A lower IC50 goes with greater potency in that assay. For orientation: fraction unbound means the share of the substance not bound to proteins or other matrix. A high value points to weak binding.
